Read-outs that look alike come from different tables or passages of the source.
Columns and labels:
[1] = SAD phase pharmacokinetics; format: in vivo, human; conditions: for AUC(0-t) / Tmax / AUC(0-inf) / Cmax / half-life: human, plasma, oral; for AUC(0-t): AUClast; for AUC(0-inf): AUCinf; for Cmax: C max
How it was run: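 Single oral doses of 0.3–50 mg after ≥10 h fast. Plasma (K-EDTA) was sampled predose and […]; urine was collected for 48 h. Assay was validated LC-MS/MS (plasma LLOQ 1.00 ng/mL; below-LLOQ set to 0). AUClast, Cmax and Tmax were derived at all doses; AUCinf, clearance and t1/2 from 10 mg upward. Urinary excretion and renal clearance were also derived. Steady-state time was estimated from these SAD data.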

[2] = system: healthy subjects; test: MAD phase CNS test battery; format: in vivo, human
[3] = Plasma protein binding, equilibrium dialysis; format: in vitro ADME, human; conditions: assumed from protein binding
How it was run: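 In vitro equilibrium dialysis of test compound at 1 and 10 μM in human plasma (also mouse, rat, dog and monkey). Mean percentage bound was determined. The free fraction was used to correct CSF/plasma concentration ratios.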

[4] = system: healthy subjects
[5] = system: healthy subjects; remark: listed apart in the source
[6] = dogs, preclinical experiments, cited from earlier work
[7] = both, 10 mg, GeoMean, SAD 10 mg
[8] = SAD pooled zagociguat group (n = 42)
[9] = MAD pooled zagociguat group (n = 32)
[10] = same subject, 2 mg q.d., day 30

Fc1ccccc1Cc1nc(-c2nc(C(F)(F)F)n[nH]2)cn2ccnc12 [zagociguat, 8‐(2‐fluorobenzyl)‐6‐(3‐(trifluoromethyl)‐1H‐1,2,4‐triazol‐5‐yl)imidazo[1,2‐a]pyrazine]
Dose level from which detectable in urine ([1]; SAD): 10 mg | AUC(0-t) ([1]; both, 3 mg, GeoMean, SAD 3 mg): 11.4 µg·h/mL | AUC(0-t) ([1]; both, 3 mg, Median, SAD 3 mg): 11.2 µg·h/mL | Tmax ([1]; both, 3 mg, T max, Median, SAD 3 mg): 2.1 h | AUC(0-inf) [1, 7]: 92.3 µg·h/mL | AUC(0-inf) ([1]; both, 10 mg, Median, SAD 10 mg): 95 µg·h/mL | AUC(0-t) [1, 7]: 57.6 µg·h/mL | AUC(0-t) ([1]; both, 10 mg, Median, SAD 10 mg): 57.9 µg·h/mL | Cmax [1, 7]: 1190 ng/mL | Cmax ([1]; both, 10 mg, Median, SAD 10 mg): 1290 ng/mL | Tmax ([1]; both, 10 mg, T max, Median, SAD 10 mg): 3.5 h | half-life ([1]; both, 10 mg, t 1/2, GeoMean, SAD 10 mg): 63.4 h | half-life ([1]; both, 10 mg, t 1/2, Median, SAD 10 mg): 64.8 h | Cmax ([1]; both, 20 mg, GeoMean, SAD 20 mg): 2190 ng/mL | AUC(0-t) ([1]; 0.3 mg, GeoMean, SAD 0.3 mg): 1.06 µg·h/mL | AUC(0-t) ([1]; 0.3 mg, Median, SAD 0.3 mg): 1.09 µg·h/mL | Cmax ([1]; 0.3 mg, GeoMean, SAD 0.3 mg): 40 ng/mL | Cmax ([1]; 0.3 mg, Median, SAD 0.3 mg): 40.5 ng/mL | Tmax ([1]; 0.3 mg, T max, Median, SAD 0.3 mg): 0.8 h | AUC(0-t) ([1]; 1 mg, GeoMean, SAD 1 mg): 4.34 µg·h/mL | AUC(0-t) ([1]; 1 mg, Median, SAD 1 mg): 4.46 µg·h/mL | Cmax ([1]; 1 mg, GeoMean, SAD 1 mg): 142 ng/mL | Cmax ([1]; 1 mg, Median, SAD 1 mg): 150 ng/mL | Tmax ([1]; 1 mg, T max, Median, SAD 1 mg): 1 h | Cmax ([1]; 3 mg, GeoMean, SAD 3 mg): 373 ng/mL | Cmax ([1]; 3 mg, Median, SAD 3 mg): 372 ng/mL | AUC(0-inf) ([1]; 20 mg, GeoMean, SAD 20 mg): 194 µg·h/mL | AUC(0-inf) ([1]; 20 mg, Median, SAD 20 mg): 180 µg·h/mL | AUC(0-t) ([1]; 20 mg, GeoMean, SAD 20 mg): 167 µg·h/mL | AUC(0-t) ([1]; 20 mg, Median, SAD 20 mg): 158 µg·h/mL | Cmax ([1]; 20 mg, Median, SAD 20 mg): 2260 ng/mL | Tmax ([1]; 20 mg, T max, Median, SAD 20 mg): 4 h | half-life ([1]; 20 mg, t 1/2, GeoMean, SAD 20 mg): 67.1 h | half-life ([1]; 20 mg, t 1/2, Median, SAD 20 mg): 68 h | AUC(0-inf) ([1]; 30 mg, GeoMean, SAD 30 mg): 272 µg·h/mL | AUC(0-inf) ([1]; 30 mg, Median, SAD 30 mg): 288 µg·h/mL | AUC(0-t) ([1]; 30 mg, GeoMean, SAD 30 mg): 251 µg·h/mL | AUC(0-t) ([1]; 30 mg, Median, SAD 30 mg): 273 µg·h/mL | Cmax ([1]; 30 mg, GeoMean, SAD 30 mg): 3370 ng/mL | Cmax ([1]; 30 mg, Median, SAD 30 mg): 3650 ng/mL | Tmax ([1]; 30 mg, T max, Median, SAD 30 mg): 4.5 h | half-life ([1]; 30 mg, t 1/2, GeoMean, SAD 30 mg): 65.7 h | half-life ([1]; 30 mg, t 1/2, Median, SAD 30 mg): 62.2 h | AUC(0-inf) ([1]; 50 mg, GeoMean, SAD 50 mg): 478 µg·h/mL | AUC(0-inf) ([1]; 50 mg, Median, SAD 50 mg): 471 µg·h/mL | AUC(0-t) ([1]; 50 mg, GeoMean, SAD 50 mg): 425 µg·h/mL | AUC(0-t) ([1]; 50 mg, Median, SAD 50 mg): 427 µg·h/mL | Cmax ([1]; 50 mg, GeoMean, SAD 50 mg): 5730 ng/mL | Cmax ([1]; 50 mg, Median, SAD 50 mg): 5820 ng/mL | Tmax ([1]; 50 mg, T max, Median, SAD 50 mg): 5 h | half-life ([1]; 50 mg, t 1/2, GeoMean, SAD 50 mg): 57 h | half-life ([1]; 50 mg, t 1/2, Median, SAD 50 mg): 57.3 h | half-life ([1]; Mean t 1/2, range, single administrations of 10–50 mg): 57 to 68 h | Tmax ([1]; Median T max, range, SAD doses of 0.3–3 mg): 0.5 to 2.1 h | Tmax ([1]; Median T max, range, SAD doses of 10–50 mg): 3.5 to 5 h | Estimated time to steady-state ([1]; preliminary PK data from the SAD phase): 11 days | pEEG and CNS tests, differences between placebo and zagociguat groups [2]: No dose‐dependent or consistent statistically significant differences | Free zagociguat concentration in human plasma, of total concentration [3]: 1.11% | Subjects discontinued from study drug due to ≥1 TEAE ([4]; SAD 0.3 mg (n = 6)): 0 n | Subjects with ≥1 SAE ([4]; SAD 0.3 mg (n = 6)): 0 n | Subjects with ≥1 TEAE ([4]; SAD 0.3 mg (n = 6)): 2 (33.3%) n (%) | Subjects with ≥1 study drug related TEAE ([4]; SAD 0.3 mg (n = 6)): 2 n | TEAEs ([4]; SAD 0.3 mg (n = 6)): 5 n | Subjects discontinued from study drug due to ≥1 TEAE ([4]; SAD 1 mg (n = 6)): 0 n | Subjects with ≥1 SAE ([4]; SAD 1 mg (n = 6)): 0 n | Subjects with ≥1 TEAE ([4]; SAD 1 mg (n = 6)): 2 (33.3%) n (%) | Subjects with ≥1 study drug related TEAE ([4]; SAD 1 mg (n = 6)): 1 n | TEAEs ([4]; SAD 1 mg (n = 6)): 5 n | Orthostatic hypotension TEAE ([4]; SAD 3 mg): One | Subjects discontinued from study drug due to ≥1 TEAE ([4]; SAD 3 mg (n = 6)): 0 n | Subjects with ≥1 SAE ([4]; SAD 3 mg (n = 6)): 0 n | Subjects with ≥1 TEAE ([4]; SAD 3 mg (n = 6)): 3 (50.0%) n (%) | Subjects with ≥1 study drug related TEAE ([4]; SAD 3 mg (n = 6)): 2 n | TEAEs ([4]; SAD 3 mg (n = 6)): 7 n | Subjects discontinued from study drug due to ≥1 TEAE ([4]; SAD 10 mg (n = 6)): 0 n | Subjects with ≥1 SAE ([4]; SAD 10 mg (n = 6)): 0 n | Subjects with ≥1 TEAE ([4]; SAD 10 mg (n = 6)): 2 (33.3%) n (%) | Subjects with ≥1 study drug related TEAE ([4]; SAD 10 mg (n = 6)): 2 n | TEAEs ([4]; SAD 10 mg (n = 6)): 7 n | Subjects discontinued from study drug due to ≥1 TEAE ([4]; SAD 20 mg (n = 6)): 0 n | Subjects with ≥1 SAE ([4]; SAD 20 mg (n = 6)): 0 n | Subjects with ≥1 TEAE ([4]; SAD 20 mg (n = 6)): 3 (50.0%) n (%) | Subjects with ≥1 study drug related TEAE ([4]; SAD 20 mg (n = 6)): 2 n | TEAEs ([4]; SAD 20 mg (n = 6)): 5 n | Subjects discontinued from study drug due to ≥1 TEAE ([4]; SAD 30 mg (n = 6)): 0 n | Subjects with ≥1 SAE ([4]; SAD 30 mg (n = 6)): 0 n | Subjects with ≥1 TEAE ([4]; SAD 30 mg (n = 6)): 5 (83.3%) n (%) | Subjects with ≥1 study drug related TEAE ([4]; SAD 30 mg (n = 6)): 5 n | TEAEs ([4]; SAD 30 mg (n = 6)): 13 n | Subjects with gastrointestinal (GI)-related TEAEs ([4]; SAD 50 mg (4/6 subjects)): 66.7% | Subjects discontinued from study drug due to ≥1 TEAE ([4]; SAD 50 mg (n = 6)): 0 n | Subjects with ≥1 SAE ([4]; SAD 50 mg (n = 6)): 0 n | Subjects with ≥1 TEAE ([4]; SAD 50 mg (n = 6)): 5 (83.3%) n (%) | Subjects with ≥1 study drug related TEAE ([4]; SAD 50 mg (n = 6)): 3 n | TEAEs ([4]; SAD 50 mg (n = 6)): 15 n | Subjects with gastrointestinal (GI)-related TEAEs ([4]; SAD all cohorts except 50 mg (1/6 subjects each)): 16.7% | Subjects with at least one dizziness TEAE ([4]; SAD all zagociguat-treated subjects (8 of 42), none on placebo): 19.0% | Subjects discontinued from study drug due to ≥1 TEAE [4, 8]: 0 n | Subjects with ≥1 SAE [4, 8]: 0 n | Subjects with ≥1 TEAE [4, 8]: 22 (52.4%) n (%) | Subjects with ≥1 study drug related TEAE [4, 8]: 17 n | TEAEs [4, 8]: 57 n | Tolerability ([4]; single doses up to 50 mg): well‐tolerated with no safety signals | Subjects discontinued from study drug due to ≥1 TEAE ([5]; MAD 2 mg (n = 8)): 0 n | Subjects with ≥1 SAE ([5]; MAD 2 mg (n = 8)): 0 n | Subjects with ≥1 TEAE ([5]; MAD 2 mg (n = 8)): 6 (75%) n (%) | Subjects with ≥1 study drug related TEAE ([5]; MAD 2 mg (n = 8)): 6 n | TEAEs ([5]; MAD 2 mg (n = 8)): 17 n | Subjects discontinued from study drug due to ≥1 TEAE ([5]; MAD 5 mg (n = 8)): 0 n | Subjects with ≥1 SAE ([5]; MAD 5 mg (n = 8)): 0 n | Subjects with ≥1 TEAE ([5]; MAD 5 mg (n = 8)): 8 (100%) n (%) | Subjects with ≥1 study drug related TEAE ([5]; MAD 5 mg (n = 8)): 7 n | TEAEs ([5]; MAD 5 mg (n = 8)): 27 n | Subjects discontinued from study drug due to ≥1 TEAE ([5]; MAD 10 mg (n = 8)): 0 n | Subjects with ≥1 SAE ([5]; MAD 10 mg (n = 8)): 0 n | Subjects with ≥1 TEAE ([5]; MAD 10 mg (n = 8)): 8 (100%) n (%) | Subjects with ≥1 study drug related TEAE ([5]; MAD 10 mg (n = 8)): 5 n | TEAEs ([5]; MAD 10 mg (n = 8)): 19 n | Subjects with GI TEAEs ([5]; MAD 10 mg group): five | Subjects discontinued from study drug due to ≥1 TEAE ([5]; MAD 15 mg (n = 8)): 0 n | Subjects with ≥1 SAE ([5]; MAD 15 mg (n = 8)): 0 n | Subjects with ≥1 study drug related TEAE ([5]; MAD 15 mg (n = 8)): 5 n | TEAEs ([5]; MAD 15 mg (n = 8)): 18 n | Orthostatic hypotension events ([5]; MAD phase): No orthostatic hypotension events | Subjects discontinued from study drug due to ≥1 TEAE [5, 9]: 0 n | Subjects with ≥1 SAE [5, 9]: 0 n | Subjects with ≥1 study drug related TEAE [5, 9]: 23 n | TEAEs [5, 9]: 81 n | Tolerability ([5]; multiple doses up to 15 mg q.d. for 14 days): well‐tolerated with no safety signals | AST, peak ([5]; one subject, 2 mg q.d., day 16 (after last dose), normal range < 35 U/L): 49 U/L | ALT, peak ([5]; one subject, 2 mg q.d., day 16 (after last dose), normal range < 45 U/L): 92 U/L | GGT, peak ([5]; one subject, 2 mg q.d., day 16 (after last dose), normal range < 55 U/L): 22 U/L | ALT at follow-up [5, 10]: 49 U/L | AST at follow-up [5, 10]: 43 U/L | GGT at follow-up [5, 10]: 23 U/L | CSF/free plasma ratio ([6]; 1 h after oral 1 mg/kg): 0.45 | CSF/free plasma ratio ([6]; 2 h after oral 1 mg/kg): 0.32 | CSF/free plasma ratio ([6]; 4 h after oral 1 mg/kg): 0.3 | CSF/free plasma ratio ([6]; 8 h after oral 1 mg/kg): 0.28
